In article PMC7856085 (Archives of biochemistry and biophysics, 2020):

Key:
SmPutA = test: Fluorescence-based thermal shift assay; assay type: binding, Sinorhizobium meliloti; details: compound at 62.5 mM; ligand-free SmPutA T1/2 40.2 °C
[1] = biological target: GSALDH activity of SmPutA (Sinorhizobium meliloti, UniProt F7X6I3); test: GSALDH activity measurements; assay type: biochemical; details: for Ki / α: P5C variable substrate
[2] = test system: GSALDH active site of SmPutA; test: Co-crystallization / electron density in the GSALDH active site; design: species or system Sinorhizobium meliloti; details: co-crystallization at 50 mM
Outline: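 Recombinant SmPutA (expressed in E. coli) at 6 mg/mL in 50 mM Tris pH 8.0, 50 mM NaCl, 5% glycerol, 0.5 mM TCEP. Sitting-drop co-crystallization at 13 °C against 19% PEG-3350, 0.2 M ammonium sulfate, 0.1 M MgCl2, 0.1 M HEPES pH 8.0, 0.1 M sodium formate. Ligand at 50 mM, with or without 10 mM NAD+. Cryoprotected with added 15% PEG-200. Ligand density checked with polder omit maps.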

mammalian GSALDH = details: competitive with P5C; cited from earlier work
[3] = Competitive model, NAD+ fixed at 0.2 mM
[4] = Mixed model, NAD+ fixed at 0.2 mM
[5] = Uncompetitive model, NAD+ fixed at 0.2 mM

**Q.** Which results are given for O=C(O)[C@H]1C[C@@H](O)CN1 [CHDP, cis-4-hydroxy-D-proline]?
**A.** ΔT1/2 (increase of midpoint of stability curve) (SmPutA): 4.0 °C; Ki [1, 3]: 8 mM; Ki [1, 4]: 25 mM; α [1, 4]: 0.9 ± 0.5

**Q.** What does the source list for O=C(O)[C@@H]1C[C@H](O)CN1 [CHLP, cis-4-hydroxy-L-proline]?
**A.** Binding to GSALDH site (electron density) [2]: does not bind GSALDH; ΔT1/2 (increase of midpoint of stability curve) (SmPutA): 2.1 °C; Inhibition of the GSALDH activity of SmPutA ([1]; fit to competitive model, L-P5C variable substrate, NAD+ fixed): does not inhibit

**Q.** With O=C(O)[C@H]1CCCN1 [D-Pro, D-proline] as the compound, how does the Ki [1, 3] read?
**A.** 1.5 ± 0.5 mM

**Q.** What about the Ki [1, 5] of the same compound?
**A.** 4.5 ± 0.2 mM

**Q.** For O=C(O)C1CCC=N1 [L-P5C, Δ^1-pyrroline-5-carboxylate], which Km ([1]; substrate of GSALDH activity of SmPutA, NAD+ fixed at 0.2 mM) is on record?
**A.** 300 ± 100 µM

**Q.** With O=C(O)[C@@H]1CCCN1 [L-Pro, L-proline] as the compound, how does the Ki (mammalian GSALDH) read?
**A.** 3 mM

**Q.** What about the Ki [1, 3] of the same compound?
**A.** 11 mM

**Q.** And the Ki [1, 5]?
**A.** 19 mM

**Q.** With O=C(O)[C@H]1C[C@H](O)CN1 [THDP, trans-4-hydroxy-D-proline] as the compound, how does the “ΔT1/2 (increase of midpoint of stability curve)” value (SmPutA) read?
**A.** 5.6 °C

**Q.** And the Ki [1, 3]?
**A.** 4.5 ± 0.5 mM

**Q.** And the Ki [1, 4]?
**A.** 10 mM

**Q.** What about the α [1, 4] of the same compound?
**A.** 1.6 ± 0.4

**Q.** With O=C(O)[C@@H]1C[C@@H](O)CN1 [THLP, trans-4-hydroxy-L-proline] as the compound, how does the “ΔT1/2 (increase of midpoint of stability curve)” value (SmPutA) read?
**A.** 2.9 °C

**Q.** And the Ki [1, 3]?
**A.** 7 mM

**Q.** What about the Ki [1, 4] of the same compound?
**A.** 27 mM

**Q.** And the α [1, 4]?
**A.** 0.6 ± 0.1
